Measured values published in the array DNA melting data of Ke et al. (doi:10.1101/2024.01.08.574731).

Key:
[1] = folding enthalpy; higher = less favourable; fluorescence melt of hairpins on a sequencing array, two-state fit; conditions: sodium 0.088 M
Summary of the method: (§1)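 Cy3 fluorescence of library hairpins on a sequenced MiSeq flow cell, with annealed Cy3 and quencher oligos, was imaged in 50 mM Na-HEPES pH 8.0, 25 mM NaCl in 2.5 °C steps up to 60 °C. Signals were normalised to pre-quench Cy3 and to control variants. Melting temperature and folding enthalpy came from bootstrapped two-state fits, inverse-variance combined over four replicates. Fitted temperatures were raised by 9.35 °C to match UV melts.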

[2] = melting temperature; fluorescence melt of hairpins on a sequencing array, two-state fit, raised by 9.35 °C to match UV melts; conditions: sodium 0.088 M
Summary of the method: as §1

Sequence | folding enthalpy [1] | Tm [2]
GATCCGATTACGGATC ((((((....)))))) | -34.2 kcal/mol | 58.4 °C
GATCCGCACTCGGATC ((((((....)))))) | -41 kcal/mol | 56.5 °C
GATCCGCAGTCGGATC ((((((....)))))) | -35 kcal/mol | 55.9 °C
GATCCGCCAACGGATC ((((((....)))))) | -36 kcal/mol | 57.7 °C
GATCCGCCGCGGATC ((((((...)))))) | -40.5 kcal/mol | 56.5 °C
GATCCGCCTACGGATC ((((((....)))))) | -37.9 kcal/mol | 59.6 °C
GATCCGCGAAAGCGATC (((.(((....)))))) | -14 kcal/mol | 44.6 °C
GATCCGCTAACGGATC ((((((....)))))) | -37.2 kcal/mol | 58.8 °C
GATCCGCTGACGGATC ((((((....)))))) | -38 kcal/mol | 60.7 °C
GATCCGCTGCCGGATC ((((((....)))))) | -36.4 kcal/mol | 57 °C
GATCCGCTTCGGATC ((((((...)))))) | -39 kcal/mol | 58.6 °C
GATCCGGAATCGGATC ((((((....)))))) | -45.2 kcal/mol | 62 °C
GATCCGGACACGGATC ((((((....)))))) | -43.2 kcal/mol | 66 °C
GATCCGGACCGGATC ((((((...)))))) | -34.6 kcal/mol | 57.3 °C
GATCCGGAGCGGATC ((((((...)))))) | -33.3 kcal/mol | 56.1 °C
GATCCGGCTTCGGATC ((((((....)))))) | -39.8 kcal/mol | 59.5 °C
GATCCGGGAAACTGGATC (((((.(....).))))) | -41.7 kcal/mol | 52.1 °C
GATCCGGGACCGGATC ((((((....)))))) | -44.4 kcal/mol | 65.4 °C
GATCCGGGGACGGATC ((((((....)))))) | -41.6 kcal/mol | 61.9 °C
GATCCGGTAGCGGATC ((((((....)))))) | -31.3 kcal/mol | 64.2 °C
GATCCGGTTCCGGATC ((((((....)))))) | -43 kcal/mol | 62.7 °C
GATCCGGTTCGGATC ((((((...)))))) | -31.5 kcal/mol | 63.6 °C
GATCCGGTTGCGGATC ((((((....)))))) | -40.3 kcal/mol | 59.6 °C
GATCCGTAGACGGATC ((((((....)))))) | -42.9 kcal/mol | 58.2 °C

Sequence | folding enthalpy [1] | Tm [2]
GATCCGTCACGGATC ((((((...)))))) | -34.7 kcal/mol | 60.6 °C
GATCCGTCCACGGATC ((((((....)))))) | -43 kcal/mol | 64.1 °C
GATCCGTCGACGGATC ((((((....)))))) | -48.8 kcal/mol | 61.9 °C
GATCCGTCGCGGATC ((((((...)))))) | -35.8 kcal/mol | 59 °C
GATCCGTGAACGGATC ((((((....)))))) | -33.1 kcal/mol | 60.5 °C
GATCCGTGATCGGATC ((((((....)))))) | -32.1 kcal/mol | 58.6 °C
GATCCGTTAGCGGATC ((((((....)))))) | -39.9 kcal/mol | 60.8 °C
GATCCGTTCCGGATC ((((((...)))))) | -46 kcal/mol | 59.2 °C
GATCCTAAGGAGGATC ((((((....)))))) | -25.2 kcal/mol | 49.3 °C
GATCCTAATGAGGATC ((((((....)))))) | -34.1 kcal/mol | 50.5 °C
GATCCTACAAAGGATC ((((((....)))))) | -36.3 kcal/mol | 49.5 °C
GATCCTACCAGGATC ((((((...)))))) | -39.6 kcal/mol | 54.9 °C
GATCCTACGAAGGATC ((((((....)))))) | -35.9 kcal/mol | 50.3 °C
GATCCTACGCAGGATC ((((((....)))))) | -35 kcal/mol | 51.1 °C
GATCCTACGGAGGATC ((((((....)))))) | -35 kcal/mol | 50.9 °C
GATCCTACTCAGGATC ((((((....)))))) | -32.3 kcal/mol | 52 °C
GATCCTAGATAGGATC ((((((....)))))) | -36.1 kcal/mol | 50.8 °C
GATCCTATACAGGATC ((((((....)))))) | -38.1 kcal/mol | 52.4 °C
GATCCTATATAGGATC ((((((....)))))) | -46.7 kcal/mol | 52.3 °C
GATCCTATGAAGGATC ((((((....)))))) | -34 kcal/mol | 51 °C
GATCCTATGGAGGATC ((((((....)))))) | -35.2 kcal/mol | 50.6 °C
GATCCTATTCAGGATC ((((((....)))))) | -44 kcal/mol | 52.6 °C
GATCCTATTTAGGATC ((((((....)))))) | -40.6 kcal/mol | 54.4 °C
GATCCTCAAAGGATC ((((((...)))))) | -32.1 kcal/mol | 50.6 °C

Sequence | folding enthalpy [1] | Tm [2]
GATCCTCAACAGGATC ((((((....)))))) | -37.2 kcal/mol | 48.7 °C
GATCCTCACAGGATC ((((((...)))))) | -27.2 kcal/mol | 54 °C
GATCCTCAGCAGGATC ((((((....)))))) | -33.2 kcal/mol | 48.8 °C
GATCCTCATCAGGATC ((((((....)))))) | -37 kcal/mol | 49.7 °C
GATCCTCCATAGGATC ((((((....)))))) | -33.5 kcal/mol | 51.1 °C
GATCCTCCTAGGATC ((((((...)))))) | -39.2 kcal/mol | 54 °C
GATCCTCCTTAGGATC ((((((....)))))) | -36.8 kcal/mol | 50.9 °C
GATCCTCGAAAGGATC ((((((....)))))) | -37.2 kcal/mol | 50.4 °C
GATCCTCGAGAGGATC ((((((....)))))) | -42.7 kcal/mol | 56.8 °C
GATCCTCGCGAGGATC ((((((....)))))) | -43.4 kcal/mol | 60.4 °C
GATCCTCGGTAGGATC ((((((....)))))) | -26.9 kcal/mol | 50.9 °C
GATCCTCGTAAGGATC ((((((....)))))) | -35.3 kcal/mol | 54.5 °C
GATCCTCGTGAGGATC ((((((....)))))) | -36.6 kcal/mol | 61.5 °C
GATCCTCTATAGGATC ((((((....)))))) | -40.8 kcal/mol | 51.9 °C
GATCCTCTGTAGGATC ((((((....)))))) | -36.2 kcal/mol | 51.8 °C
GATCCTCTTTAGGATC ((((((....)))))) | -46.6 kcal/mol | 52 °C
GATCCTGAGTAGGATC ((((((....)))))) | -37.9 kcal/mol | 50.9 °C
GATCCTGATTAGGATC ((((((....)))))) | -40.4 kcal/mol | 51.3 °C
GATCCTGCTAGGATC ((((((...)))))) | -34 kcal/mol | 54.8 °C
GATCCTGGAAACAGGATC (((((((....))))))) | -44.4 kcal/mol | 61.7 °C
GATCCTGGAAACAGGGTC ((.((((....)))).)) | -32.9 kcal/mol | 50.8 °C
GATCCTGGCCAGGATC ((((((....)))))) | -47.6 kcal/mol | 61.3 °C
GATCCTGGCTAGGATC ((((((....)))))) | -38.3 kcal/mol | 57.5 °C
GATCCTGGTAAGGATC ((((((....)))))) | -41.8 kcal/mol | 65.8 °C

Sequence | folding enthalpy [1] | Tm [2]
GATCCTGGTTAGGATC ((((((....)))))) | -38 kcal/mol | 51.9 °C
GATCCTTAACAGGATC ((((((....)))))) | -36.3 kcal/mol | 49 °C
GATCCTTACGAGGATC ((((((....)))))) | -39.9 kcal/mol | 53.2 °C
GATCCTTACTAGGATC ((((((....)))))) | -36.5 kcal/mol | 52.4 °C
GATCCTTAGCAGGATC ((((((....)))))) | -38 kcal/mol | 48.8 °C
GATCCTTCCGAGGATC ((((((....)))))) | -43.5 kcal/mol | 53.1 °C
GATCCTTGAAGGATC ((((((...)))))) | -38.8 kcal/mol | 51.2 °C
GATCCTTGACAGGATC ((((((....)))))) | -28.2 kcal/mol | 49.7 °C
GATCCTTGAGAGGATC ((((((....)))))) | -42.5 kcal/mol | 53.6 °C
GATCCTTGGGAGGATC ((((((....)))))) | -43.2 kcal/mol | 53.2 °C
GATCCTTGTCAGGATC ((((((....)))))) | -37.6 kcal/mol | 50.1 °C
GATCCTTGTTAGGATC ((((((....)))))) | -34.8 kcal/mol | 52.8 °C
GATCCTTTCTAGGATC ((((((....)))))) | -40.5 kcal/mol | 53.7 °C
GATCCTTTGAGGATC ((((((...)))))) | -33.6 kcal/mol | 54.2 °C
GATCCTTTTAGGATC ((((((...)))))) | -28.8 kcal/mol | 58.9 °C
GATCGAAACATCGATC ((((((....)))))) | -39.9 kcal/mol | 50 °C
GATCGAAAGATCGATC ((((((....)))))) | -19.9 kcal/mol | 50.2 °C
GATCGAAAGTTCGATC ((((((....)))))) | -36.2 kcal/mol | 50.4 °C
GATCGAACACTCGATC ((((((....)))))) | -31 kcal/mol | 48.9 °C
GATCGAACATTCGATC ((((((....)))))) | -38.5 kcal/mol | 50.7 °C
GATCGAACCCTCGATC ((((((....)))))) | -39.5 kcal/mol | 50.2 °C
GATCGAACCTTCGATC ((((((....)))))) | -40.7 kcal/mol | 53.5 °C
GATCGAACGCTCGATC ((((((....)))))) | -40.4 kcal/mol | 50.7 °C
GATCGAACTGTCGATC ((((((....)))))) | -31.1 kcal/mol | 49.2 °C
